Results reported in ChEMBL document CHEMBL1139963, “Boswellic acids and glucosamine show synergistic effect in preclinical anti-inflammatory study in rats” (2007).
The source made the active and inactive calls. The calls are words filed in the database; no cut-off is given here.

Tests used:
Rattus norvegicus [1] = assay: Antiarthritic activity against Mycobacterium tuberculosis-induced rat arthritic model at 250 mg/kg relative to control; format: functional, organism-based; set-up: dose 250 mg/kg
How it was run: (§1)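 Adjuvant arthritis in rats, five per group. A 5 mg/ml suspension of heat-killed Mycobacterium tuberculosis in liquid paraffin was injected subplantar into the left hind foot. Oral dosing ran from one day before immunization to day 13. Paw volume was measured on alternate days, and percent change was calculated versus the vehicle control. The chronic phase begins after day 8. Data are means ± SE, analysed by Student's t-test.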

Rattus norvegicus [2] = assay: Antiinflammatory activity against carrageenan-induced paw edema in Wistar rat assessed as reduction of paw edema at 250 mg/kg relative to control; format: functional, organism-based; set-up: dose 250 mg/kg
How it was run: (§2)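 Rats, five per group, were dosed orally with suspensions in 2% gum acacia. After 45 min, freshly prepared 10 mg/ml carrageenan was injected subplantar into the left hind paw, with saline in the contralateral paw. Paw volume was measured by volume differential meter immediately and hourly to 4 h. Percent protection was calculated versus control. Data are means ± SE, analysed by Student's t-test.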

Rattus norvegicus [3] = assay: Antiinflammatory activity against carrageenan-induced paw edema in Wistar rat assessed as reduction of paw edema at 250 mg/kg after 3 hrs relative to control; format: functional; how it was run: as §2
Rattus norvegicus [4] = assay: Antiarthritic activity against Mycobacterium tuberculosis-induced rat arthritic model assessed as inhibition of chronic phase inflammation at 250 mg/kg relative to control; format: functional; how it was run: as §1
Rattus norvegicus [5] = assay: Antiinflammatory activity against carrageenan-induced paw edema in Wistar rat assessed as reduction of paw edema at 250 mg/kg after 4 hrs relative to control; format: functional; how it was run: as §2
Rattus norvegicus [6] = assay: Antiinflammatory activity against carrageenan-induced paw edema in Wistar rat assessed as reduction of paw edema at 100 mg/kg relative to control; format: functional; set-up: scale not given: the % may be the effect or the level left; how it was run: as §2
Rattus norvegicus [7] = assay: Antiarthritic activity against Mycobacterium tuberculosis-induced rat arthritic model assessed as inhibition of chronic phase inflammation at 100 mg/kg relative to control; format: functional, organism-based; set-up: dose 100 mg/kg; how it was run: as §1
Rattus norvegicus [8] = assay: Antiarthritic activity against Mycobacterium tuberculosis-induced rat arthritic model assessed as inhibition of acute phase inflammation at 100 mg/kg relative to control; format: functional, organism-based; set-up: dose 100 mg/kg; how it was run: as §1

SMILES | Activity (Rattus norvegicus [1]) | Activity (Rattus norvegicus [2]) | inhibition in vivo at 250 mg/kg (Rattus norvegicus [3]) [%] | inhibition in vivo at 250 mg/kg (Rattus norvegicus [4]) [%] | inhibition in vivo at 250 mg/kg (Rattus norvegicus [5]) [%] | Activity (Rattus norvegicus [6]) [%] | Activity (Rattus norvegicus [7]) | Activity (Rattus norvegicus [8])
C[C@H]1[C@H](C)CC[C@]2(C)CC[C@]3(C)C(=CC(=O)[C@@H]4[C@@]5(C)CC[C@@H](O)[C@](C)(C(=O)O)[C@@H]5CC[C@]43C)[C@H]12 | Active | Active |  |  |  |  |  | 
CC1(C)CC[C@]2(C)CC[C@]3(C)C(=CC[C@@H]4[C@@]5(C)CC[C@@H](O)[C@](C)(C(=O)O)[C@@H]5CC[C@]43C)[C@@H]2C1 |  |  | 28.6 | 36.4 | 25.8 |  |  | 
C[C@H]1[C@H](C)CC[C@]2(C)CC[C@]3(C)C(=CC[C@@H]4[C@@]5(C)CC[C@@H](O)[C@](C)(C(=O)O)[C@@H]5CC[C@]43C)[C@H]12 [BOSWELLIC ACID] |  |  | 28.6 | 36.4 | 25.8 |  |  | 
N[C@@H]1[C@@H](O)[C@H](O)[C@@H](CO)O[C@H]1O [GLUCOSAMINE] |  |  | 15.2 | 21.6 | 16.1 |  |  | 
CC(C)Cc1ccc([C@H](C)C(=O)O)cc1 [DEXIBUPROFEN] |  |  |  |  |  | 55.64 | Active | Active
